# High-throughput results (PubChem)
# PERK inh = inhibitors of human PERK kinase; Q9NZJ5; actives 0.17% (n = 220,000); CHO PERK-DD fusion, SEAP luminescence translation reporter; inhibition, % at 5.6 µM;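 active = inhibition above the mean inhibition of all tested compounds plus 3 SD, set separately per screening campaign, cut at about 2.9% in these data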;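 note: PERK kinase domain activated by AP20187 dimerizer at 100 nM; 0% = DMSO with dimerizer and 100% = rapamycin at 8.4 µM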
# STAT1 activator = increases IFN-gamma driven STAT1 reporter signal; NIH 3T3 STAT1-luciferase reporter, luminescence; 100% = IFN-gamma alone, no compound; activation (% of control), % at 5.5 µM; actives 2.6% (n = 200,000); AID 932;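 active = activation above the screen-wide mean activation plus 3 SD, cut at about 130% in these data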;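 note: raw ratio to IFN-gamma control signal so 100% means no change and 0% no light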
# AHR act = activates the human aryl hydrocarbon receptor; activation, % at 5 µM; actives 2.5% (n = 320,000); AHR-responsive luciferase reporter cells, luminescence; AID 2796; in the data active = activation above about 47%;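 note: 0% = vehicle wells and 100% = reference agonist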
# NF-kB neuron act = compounds increasing NF-kB expression in human neuronal cells; NF-kB reporter expression; stronger effect = higher value; actives 1.6% (n = 190,000); fold change at 12.5 µM; in the data active = fold change above about 3.3
# Mdm2 ligase inh = blocks human Mdm2 ubiquitin ligase activity; cell-based MDM2 ubiquitination luciferase reporter, 2 h; 0 = plate control, 100 = twice control, blank-subtracted; signal enhancement, % at 5 µM; actives 0.11% (n = 210,000); AID 1230;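 active = signal enhancement of 30% or more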;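 note: luminescence tracks abundance of the self-degrading MDM2-luciferase fusion protein; higher signal means inhibition of MDM2 E3 ligase activity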
#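 Assay system: stable mammalian line carrying autodegrading MDM2–luciferase fusion reporter; Input: 2000 cells in each well; Compound dosing: single-point 5 µM; Schedule: 2 h compound exposure at 37 °C; Signal: SteadyLite luciferase luminescence after 15 min room-temperature reagent incubation; Evaluation: % luminescence enhancement versus blank-corrected plate control mean; Benchmarks: plate controls and plate blanks.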
# APP 5'UTR act = APP 5'UTR luciferase reporter activation; AID 1276; activation, % at 2 µM; SH-SY5Y APP 5'UTR luciferase reporter, luminescence; zero percent = DMSO vehicle wells; actives 1% (n = 190,000);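 active = activation above a set limit, based on mean plus 3 SD of controls, cut at about 140% in these data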
# AHR act confirm = confirmation of human aryl hydrocarbon receptor activators; activation, % at 9 µM; actives 87% (n = 2,300); shares compounds with AHR act; human cells, AHR-responsive luciferase reporter, luminescence; AID 2845; in the data active = activation above about 49%;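 note: HepG2 hepatoma cells carrying a DRE-driven firefly luciferase reporter; 0% = vehicle wells and 100% = reference agonist wells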
# PXR act counter = counter-screen for AHR activators: human PXR activators | actives 88% (n = 2,300) | activation, % at 11.6 µM | cell-based PXR reporter, luciferase luminescence | shares compounds with AHR act | AID 434939; in the data active = activation above about 11%;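 note: human hepatoma DPX-2 cells expressing full-length human PXR; 0% = DMSO and 100% = reference agonist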
# Target sequence (O75469 whole entry, looked up): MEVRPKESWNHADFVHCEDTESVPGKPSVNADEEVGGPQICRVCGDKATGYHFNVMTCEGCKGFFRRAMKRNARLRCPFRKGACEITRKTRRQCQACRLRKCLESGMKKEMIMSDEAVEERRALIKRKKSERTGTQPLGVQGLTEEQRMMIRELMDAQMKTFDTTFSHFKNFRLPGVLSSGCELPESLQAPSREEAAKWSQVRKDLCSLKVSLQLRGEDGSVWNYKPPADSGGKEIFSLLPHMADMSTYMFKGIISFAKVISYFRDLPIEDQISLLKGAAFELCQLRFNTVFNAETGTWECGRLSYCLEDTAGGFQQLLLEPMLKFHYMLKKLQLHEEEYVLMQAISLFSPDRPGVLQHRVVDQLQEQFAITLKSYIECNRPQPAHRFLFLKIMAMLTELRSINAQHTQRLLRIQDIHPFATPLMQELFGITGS
# Numbers without * were called inactive; nt = no result given. Compounds with a hit are over-represented: about 4.5% of the library has one in this group of screens.
SMILES,PERK inh,STAT1 activator,AHR act,NF-kB neuron act,Mdm2 ligase inh,APP 5'UTR act,AHR act confirm,PXR act counter
CCc1ccc(C2c3[nH]c4ccccc4c3CCN2C(=O)c2ccc(=O)n(C)n2)cc1 (stereo unspecified),2,104,16,0.68,-10,-10,nt,nt
CCN(CC)c1nc(-c2ccccc2)nc2ccccc12,nt,nt,108*,nt,nt,nt,78*,91*
CSc1nc(N(C)C)c2ccccc2n1,1,105,-2,1.1,-4,16,nt,nt
O=C(NCCC(=O)N1CCN(c2ccccn2)CC1)c1ccc(Cl)cc1,nt,nt,1,nt,nt,nt,nt,nt
O=C(Nc1ccc(S(=O)(=O)N2CCCC2)cc1)C1CC(=O)N(CCc2ccc(F)cc2)C1 (stereo unspecified),nt,nt,0,nt,nt,nt,nt,nt
Cc1cc(Nc2ccc(Cl)cc2)n2nnnc2n1,1,92,143*,1.2,-7,0,91*,14*
FC(F)(F)c1cc(-c2ccccc2)nc(N2CCCCCC2)n1,0,97,1,0.94,0,5,nt,nt
CCN(CC)c1ccc(C(=O)NN)cc1,1,102,8,1.1,28,-18,nt,nt
CCOC(=O)c1cnc2c(C(=O)OC)cccc2c1NCc1cccnc1,0,103,2,0.9,-12,21,nt,nt
COc1cccc(C(=O)Nc2c(C(N)=O)oc3ccccc23)c1,-1,99,94*,0.45,-17,-17,133*,21*
CC/C(O)=C1\C(=O)CC(c2ccccc2)CC1=NC(C)C (stereo unspecified),-1,95,123*,1.1,-3,-1,3,128*
Cc1nn(-c2ccc(N3CCCCC3)nn2)c(C)c1CCC(=O)Nc1ccc(F)c(F)c1,nt,nt,4,nt,nt,nt,nt,nt
CCc1ccc2oc(-c3cc(N=Cc4cccc(OC)c4O)ccc3O)nc2c1,-1,84,125*,4.2*,-19,162*,113*,9
Cc1cccc(N(CC(=O)NC2CCCCC2)C(=O)CCC(=O)Nc2nccs2)c1,nt,nt,0,nt,nt,nt,nt,nt
O=Nc1c(-c2c(O)[nH]c3cc(Br)ccc23)[nH]c2ccccc12,nt,nt,133*,nt,nt,nt,148*,22*
CC(=O)n1cc(/C=N/NC(=O)c2sc(C)nc2C)c2ccccc21,0,107,94*,0.93,-5,7,64*,nt
COc1ccc2c(c1)CC1c3c(cc4c(c3-2)OCO4)CC[N+]1(C)[O-] (stereo unspecified),nt,nt,16,nt,-7,nt,nt,nt
COc1ccc(-c2cc3cc(OC)c(OC)cc3c(C)n2)cc1C,-1,nt,96*,nt,nt,nt,58*,29*
COc1c2ccoc2c(OC[C@@H](O)C(C)(C)OC)c2oc(=O)ccc12,0,92,102*,1.1,nt,-10,69*,80*
CCCC(=O)Nc1c2c(nc3ccccc13)N(c1ccccc1)CC2,0,97,108*,1,4,6,98*,23*
CN(C)/C=N/c1ncc(C(=O)c2ccc(-c3ccccc3)cc2)s1,0,97,1,1.1,-4,6,nt,nt
Cn1cc(/C=N\NC(=O)C2COc3ccccc3O2)c2ccccc21 (stereo unspecified),0,87,97*,1.2,-6,4,71*,12*
O=C(CC1C(=O)Nc2ccccc2N1CC(=O)N1CCCC1)Nc1ccc(Br)cc1 (stereo unspecified),nt,nt,92*,nt,nt,nt,100*,37*
COCCNC(=O)c1cc2c(-c3ccccc3F)nn(C)c2s1,-1,100,98*,1.2,-9,32,122*,24*
COc1ccc(/C=N/Nc2cc(C)nc3ccccc23)cc1,nt,nt,120*,nt,nt,nt,50*,nt
SMILES,PERK inh,STAT1 activator,AHR act,NF-kB neuron act,Mdm2 ligase inh,APP 5'UTR act,AHR act confirm,PXR act counter
O=C(Nc1ccc2c(c1)OCO2)c1ccc(Br)c(S(=O)(=O)N2CCCC2)c1,0,90,87*,1,0,18,47,154*
CCn1nc(C)cc1C(=O)N1CCCC(Nc2ccc(F)c(F)c2)C1 (stereo unspecified),nt,nt,-7,nt,nt,nt,nt,nt
C=CCSc1nnc2nc3[nH]c4c(C)cccc4c3nn12,0,123,105*,1.2,-5,23,143*,38*
COc1cc(NC(=O)C(C)Oc2ccccc2)c(OC)cc1NC(=O)c1ccccc1 (stereo unspecified),nt,nt,82*,nt,nt,nt,100*,14*
O=C(c1ccc2ccccc2n1)N1CCN(c2ccccc2O)CC1,0,100,92*,1.1,nt,43,107*,40*
N#Cc1c(N)nc(N)nc1Nc1ccc(Br)cc1,-1,nt,83*,nt,-12,nt,72*,17*
COc1ccc(C2=NN(C(C#N)c3ccc(OC)c(OC)c3)C(c3ccccc3)C2)cc1 (stereo unspecified),-1,124,107*,6.1*,-14,155*,74*,21*
CCc1ccc(C(=O)CN(C#N)c2nc(C)cc(C)n2)cc1,0,109,85*,0.93,-7,13,63*,19*
Cn1c(=O)[nH]c2nnc(-c3ccc(Cl)c(Cl)c3)nc2c1=O,0,nt,112*,nt,nt,nt,42,15*
CCCCC(=O)Nc1sc2c(c1-c1nc3ccccc3s1)CCN(C(C)=O)C2,0,93,nt,0.84,-2,-9,nt,nt
COC(=O)N/N=C/c1c(C)c(C(=O)c2ccc(F)cc2)n2ccccc12,1,110,86*,1,-17,15,74*,94*
COc1ccc(CCNC(=O)c2cccc(C(=O)NCCc3ccc(OC)cc3)n2)cc1,nt,nt,5,nt,nt,nt,nt,nt
c1coc(C2Nc3ccccc3-c3nc4ccccc4n32)c1 (stereo unspecified),0,122,129*,0.93,-21,31,49*,71*
Cn1cnc([N+](=O)[O-])c1Oc1cccc2ccccc12,1,97,82*,1.9,12,10,82*,21*
CCOc1ccc2nc(/N=C/c3c(C)[nH]n(-c4ccc(C)cc4)c3=O)sc2c1,1,118,89*,1.2,nt,26,67*,22*
CC(=O)c1ccccc1NC(=O)c1ccc2c(c1)NC(=O)C(C)S2 (stereo unspecified),nt,nt,122*,nt,nt,nt,143*,152*
CC(=O)n1c2ccccc2c2c1c1ccccc1n2C,0,95,109*,1.3,-10,57,113*,22*
Nc1c(Cl)ncnc1N/N=C/c1ccccn1,0,114,10,1.1,19,-92,nt,nt
CCCC1=C(C(=O)OCC)C(c2ccco2)C(C#N)=C(N)O1 (stereo unspecified),3,96,-2,0.9,-9,16,nt,nt
O=C(Nc1cccc(Cl)c1)NC1CCN(C2CCCCC2)C1 (stereo unspecified),nt,nt,1,nt,nt,nt,nt,nt
COc1ccc(NC(=O)Cc2ccc(C)cc2)c([N+](=O)[O-])c1,0,101,11,1.1,-9,12,nt,nt
COc1ccc(NC(=O)C23CC4CC(CC(Cl)(C4)C2)C3)cc1S(=O)(=O)N1CCOCC1,nt,nt,-1,nt,nt,nt,nt,nt
